In ChEMBL document CHEMBL1158566, “The bisnaphthalimides as new active lead compounds against Plasmodium falciparum” (Bioorg Med Chem, 2010):
Calls of active or inactive are those of the source. The rule behind the calls is not given here.

Experiments:
Plasmodium falciparum [1] = test: Antiplasmodial activity against chloroquine-sensitive Plasmodium falciparum 3D7 assessed as parasite-specific LDH release after 72 hrs by Malstat assay; type: functional, organism-based; conditions: 3D7, 72 h
Summary of the method: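 Synchronized 3D7 ring stages seeded at 1% parasitemia with compound (in H2O or DMSO) across 10 pM–100 µM. DMSO 0.5% served as negative control. Cultured 72 h in triplicate, then viability read as Plasmodium lactate dehydrogenase activity (Malstat). Each compound run two to four times. IC50 and standard deviation calculated.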

[2] = Cytotoxicity against mouse J774.1 cells after 48 hrs by alamar blue satining; type: cell-based; conditions: J774.1, 48 h
Summary of the method: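 J774.1 macrophages at 1×10^5 cells/mL in phenol-red-free RPMI (10% FCS, 2 mM glutamine, 10 mM Hepes pH 7.2, 50 µM 2-mercaptoethanol, antibiotics) with increasing compound concentrations, 24 h at 37 °C, 5% CO2. AlamarBlue added to 10%, further 24 and 48 h incubation. Absorbance read at 540 nm against 630 nm reference. Final DMSO ≤1%, duplicates.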

Plasmodium falciparum [3] = test: Antiplasmodial activity against blood stage forms of chloroquine-sensitive Plasmodium falciparum 3D7 assessed as dysfunctional intracellular membrane biosynthesis at IC50 after 72 hrs by electron microscopy; type: functional, organism-based
Summary of the method: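 Blood-stage P. falciparum cultured in vitro, exposed 72 h to compound or to 0.5 vol % DMSO control. Fixed in 1% glutaraldehyde/4% paraformaldehyde in PBS, post-fixed in 1% OsO4/1.5% K3[Fe(CN)6], uranyl acetate stained, ethanol-dehydrated and Epon-embedded. Ultrathin sections post-stained with 1% uranyl acetate and examined by transmission EM for intracellular membrane whirls.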

Plasmodium falciparum [4] = test: Antiplasmodial activity against chloroquine-resistant Plasmodium falciparum Dd2 assessed as parasite-specific LDH release after 72 hrs by Malstat assay; type: functional, organism-based; conditions: Dd2, 72 h
Summary of the method: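 P. falciparum asexual blood stages: synchronized ring-stage cultures at 1% parasitemia, exposed to compounds (in water or DMSO) over 10 pM–100 µM for 72 h in triplicate. 0.5% DMSO served as negative control. Viability was read as parasite lactate dehydrogenase activity (Malstat). Each compound was run two to four times, and IC50 with standard deviation was calculated.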

Work on `CC(C)(CN1C(=O)c2cccc3cc(N)cc(c23)C1=O)C[N+](C)(C)CCCCCC[N+](C)(C)CC(C)(C)CN1C(=O)c2cccc3cc(N)cc(c23)C1=O` yielded an IC50 (Plasmodium falciparum [1]) of 22.6 µM and an IC50 [2] greater than 100 µM.
In the case of `CC(C)(CN1C(=O)c2cccc3cc([N+](=O)[O-])cc(c23)C1=O)C[N+](C)(C)CCCCCC[N+](C)(C)CC(C)(C)CN1C(=O)c2cccc3cc([N+](=O)[O-])cc(c23)C1=O`, the Activity (Plasmodium falciparum [3]) is reported as “Active”, the IC50 (Plasmodium falciparum [1]) is reported as 0.66 µM and the IC50 [2] is reported as greater than 100 µM.
`CC(C)(CN1C(=O)c2cccc3cccc(c23)C1=O)C[N+](C)(C)CCCCCC[N+](C)(C)CC(C)(C)CN1C(=O)c2cccc3cccc(c23)C1=O` showed an IC50 (Plasmodium falciparum [1]) of 0.8 µM and an IC50 [2] greater than 100 µM.
`CC(C)(CN1C(=O)c2cccc3cccc(c23)C1=O)C[N+](C)(C)CCCCCCBr` gave an IC50 (Plasmodium falciparum [4]) of 0.89 µM, an IC50 (Plasmodium falciparum [1]) of 0.43 µM and an IC50 [2] greater than 100 µM.
For `C[N+](C)(CCCCCCCCCCC[N+](C)(C)CCCN1C(=O)c2cccc3cccc(c23)C1=O)CCCN1C(=O)c2cccc3cccc(c23)C1=O`, the IC50 (Plasmodium falciparum [1]) was 0.17 µM and the IC50 [2] was greater than 100 µM.
`C[N+](C)(CCCCC[N+](C)(C)CCCN1C(=O)c2cccc3cccc(c23)C1=O)CCCN1C(=O)c2cccc3cccc(c23)C1=O` gave an IC50 (Plasmodium falciparum [1]) greater than 100 µM and an IC50 [2] greater than 100 µM.
`C[N+](C)(CCCCCCC[N+](C)(C)CCCN1C(=O)c2cccc3cccc(c23)C1=O)CCCN1C(=O)c2cccc3cccc(c23)C1=O` showed an IC50 (Plasmodium falciparum [1]) of 0.51 µM and an IC50 [2] greater than 100 µM.
Work on `C[N+](C)(CCCCCCCCCC[N+](C)(C)CCCN1C(=O)c2cccc3cccc(c23)C1=O)CCCN1C(=O)c2cccc3cccc(c23)C1=O` yielded an IC50 (Plasmodium falciparum [1]) of 0.145 µM and an IC50 [2] greater than 100 µM.
`C[N+](C)(CCCC[N+](C)(C)CCCN1C(=O)c2cccc3cccc(c23)C1=O)CCCN1C(=O)c2cccc3cccc(c23)C1=O` showed an IC50 (Plasmodium falciparum [1]) greater than 100 µM and an IC50 [2] greater than 100 µM.
In the case of `CCC[N+](C)(C)CC(C)(C)CN1C(=O)c2cccc3cccc(c23)C1=O`, the IC50 (Plasmodium falciparum [4]) is reported as 8.11 µM, the IC50 (Plasmodium falciparum [1]) is reported as 9.81 µM and the IC50 [2] is reported as greater than 100 µM.
`CC(C)(CN1C(=O)c2cccc3c([N+](=O)[O-])ccc(c23)C1=O)C[N+](C)(C)CCCCCC[N+](C)(C)CC(C)(C)CN1C(=O)c2cccc3c([N+](=O)[O-])ccc(c23)C1=O` showed an IC50 (Plasmodium falciparum [1]) of 3.48 µM and an IC50 [2] greater than 100 µM.
Molecule `C[N+](C)(C)CCCCCCCCCCCC[N+](C)(C)C` has an IC50 (Plasmodium falciparum [1]) of 0.395 µM and an IC50 [2] greater than 100 µM.
`CN(C)CCCN1C(=O)c2cccc3cccc(c23)C1=O` showed an IC50 (Plasmodium falciparum [1]) greater than 100 µM and an IC50 [2] greater than 100 µM.
With `C[N+](C)(CCCCCCCCC[N+](C)(C)CCCN1C(=O)c2cccc3cccc(c23)C1=O)CCCN1C(=O)c2cccc3cccc(c23)C1=O` the IC50 (Plasmodium falciparum [1]) was 0.06 µM and the IC50 [2] was greater than 100 µM.
`C[N+](C)(C)CCCCCCCCCC[N+](C)(C)C` [DECAMETHONIUM BROMIDE] gave an IC50 (Plasmodium falciparum [1]) of 0.911 µM and an IC50 [2] greater than 100 µM.
In the case of `C[N+](C)(CCCCCCCC[N+](C)(C)CCCN1C(=O)c2cccc3cccc(c23)C1=O)CCCN1C(=O)c2cccc3cccc(c23)C1=O`, the IC50 (Plasmodium falciparum [1]) is reported as 0.064 µM and the IC50 [2] is reported as greater than 100 µM.
Work on `C[N+](C)(C)CCCCCC[N+](C)(C)C` [HEXAMETHONIUM BROMIDE] yielded an IC50 (Plasmodium falciparum [1]) greater than 100 µM and an IC50 [2] greater than 100 µM.
In the case of `CC(C)(CN1C(=O)c2cccc3c(N)ccc(c23)C1=O)C[N+](C)(C)CCCCCC[N+](C)(C)CC(C)(C)CN1C(=O)c2cccc3c(N)ccc(c23)C1=O`, the IC50 (Plasmodium falciparum [4]) is reported as 7.39 µM, the IC50 (Plasmodium falciparum [1]) is reported as 6.76 µM and the IC50 [2] is reported as greater than 100 µM.
Molecule `C[N+](C)(CCCCCC[N+](C)(C)CCCN1C(=O)c2cccc3cccc(c23)C1=O)CCCN1C(=O)c2cccc3cccc(c23)C1=O` has an IC50 (Plasmodium falciparum [1]) of 7.99 µM and an IC50 [2] greater than 100 µM.
Molecule `C[N+](C)(CCCN1C(=O)c2cccc3cccc(c23)C1=O)CCC[N+](C)(C)CCCN1C(=O)c2cccc3cccc(c23)C1=O` has an IC50 (Plasmodium falciparum [1]) greater than 100 µM and an IC50 [2] greater than 100 µM.
With `CC(C)(CN1C(=O)c2cccc3cccc(c23)C1=O)C[N+](C)(C)CCCCCC[N+](C)(C)CCCN1C(=O)c2cccc3cccc(c23)C1=O` the Activity (Plasmodium falciparum [3]) was “Active”, the IC50 (Plasmodium falciparum [1]) was 0.4 µM and the IC50 [2] was greater than 100 µM.
Work on `C[N+](C)(CCCCCCCCCCCC[N+](C)(C)CCCN1C(=O)c2cccc3cccc(c23)C1=O)CCCN1C(=O)c2cccc3cccc(c23)C1=O` yielded an IC50 (Plasmodium falciparum [1]) of 0.219 µM and an IC50 [2] greater than 100 µM.
